Measurements published in PMC7115590 (European Journal of Medicinal Chemistry, 2012).

Columns and labels:
[1] = system: Kunming mice; test: Acute toxicity in mice, single oral dose, 14 days observation; assay type: in vivo; conditions: for No. of dead, 1–7 day / No. of dead, 8–14 day / Total death / mortality: 10 mice; for Body weight, 0 day: group average
In short: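 Male and female Kunming mice (21 ± 2 g) were randomised into 4 groups of 10 (5 male + 5 female). Each group received one oral dose of test compound at 0, 50, 250 or 1250 mg/kg; the 0 group got the same volume of physiological saline. Mice had free food and water at 25 ± 1 °C on a 12-h light/dark cycle. Survival and body weight were recorded up to 14 days.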

[2] = Cytotoxicity; assay type: cell-based; conditions: human, HepG 2.2.15 cells
[3] = system: HBsAg (hepatitis B surface antigen) secretion; test: Inhibition of HBsAg secretion in HepG 2.2.15 cells; assay type: cell-based; conditions: Hepatitis B virus, HepG2.2.15, read-out: HBsAg IC50
[4] = system: HBV DNA replication; test: Inhibition of HBV DNA replication in HepG 2.2.15 cells; assay type: cell-based; conditions: Hepatitis B virus, HepG2.2.15, read-out: DNA replication IC50

| Structure (SMILES) | No. of dead, 1–7 day ([1]; 50 mg/kg oral) | No. of dead, 8–14 day ([1]; 50 mg/kg oral) | Total death ([1]; 50 mg/kg oral) | mortality ([1]; 50 mg/kg oral) | Body weight, 0 day ([1]; 50 mg/kg oral) [g] | No. of dead, 1–7 day ([1]; 250 mg/kg oral) | No. of dead, 8–14 day ([1]; 250 mg/kg oral) | Total death ([1]; 250 mg/kg oral) | mortality ([1]; 250 mg/kg oral) | Body weight, 0 day ([1]; 250 mg/kg oral) [g] | No. of dead, 1–7 day ([1]; 1250 mg/kg oral) | No. of dead, 8–14 day ([1]; 1250 mg/kg oral) | Total death ([1]; 1250 mg/kg oral) | mortality ([1]; 1250 mg/kg oral) | Body weight, 0 day ([1]; 1250 mg/kg oral) [g] | survival and abnormality of mice up to 14 days post administration ([1]; single oral dose at 50, 250 and 1250 mg/kg, Kunming mice of both genders) | CC50 [2] [µM] | IC50 [3] [µM] | IC50 [4] [µM] |
| --- | --- | --- | --- | --- | --- | --- | --- | --- | --- | --- | --- | --- | --- | --- | --- | --- | --- | --- | --- |
| COc1cc(/C=C/C(=O)O[C@H]2CC[C@@]3(C)C(=CC[C@]4(O)[C@@H]3C[C@@H](OC(=O)/C=C(\C)C(C)C)[C@@]3(C)[C@]4(O)CC[C@@]3(O)C(C)=O)C2)cc(OC)c1OC [Compound 18, 3-O-(3,4,5-Trimethoxy)cinnamoyl caudatin] | 0 | 0 | 0/0 | 0/0 | 22.4 | 0 | 0 | 0/0 | 0/0 | 22.3 | 0 | 0 | 0/0 | 0/0 | 22.6 | no dies and abnormality were observed |  |  |  |
| CC(=O)[C@]1(O)CC[C@@]2(O)[C@]1(C)[C@H](OC(=O)/C=C(\C)C(C)C)C[C@@H]1[C@@]3(C)CC[C@H](O)CC3=CC[C@]12O [Compound 1, caudatin] |  |  |  |  |  |  |  |  |  |  |  |  |  |  |  |  | 245 | 143 | 40.6 |
